# Test system: U2OS
# Assay: Multiplex assay against U2OS
# Assay type: toxicity, cell-based
# Conditions: human
# Procedure, shortened: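 Tubulin, mitochondrial-mass and membrane-permeability phenotypes are per cents of healthy-nucleus cells. Cells were gated by CellPathfinder machine learning into Hoechst high-intensity objects or normal cells, normal cells into healthy, pyknosed or fragmented nuclei, and pyknosed cells into mitotic or apoptotic. Before that, live cells stained at seeding with Hoechst33342, BioTracker Green Microtubule Cytoskeleton Dye, MitoTracker Red and Annexin V Alexa Fluor 680 were imaged on a CQ1 microscope at 37°C and 5% CO2 after compound addition.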
# [1] = 12 h, 1 µM, compound concentration 1 uM, replicate 1
# [2] = 12 h, 1 µM, compound concentration 1 uM, replicate 2
# [3] = 12 h, 10 µM, compound concentration 10 uM, replicate 1
# [4] = 12 h, 10 µM, compound concentration 10 uM, replicate 2
# [5] = 24 h, 1 µM, compound concentration 1 uM, replicate 1
# [6] = 24 h, 1 µM, compound concentration 1 uM, replicate 2
# [7] = 24 h, 10 µM, compound concentration 10 uM, replicate 1
# [8] = 24 h, 10 µM, compound concentration 10 uM, replicate 2
# [9] = 48 h, 1 µM, compound concentration 1 uM, replicate 1
# [10] = 48 h, 1 µM, compound concentration 1 uM, replicate 2
# [11] = 48 h, 10 µM, compound concentration 10 uM, replicate 1
# [12] = 48 h, 10 µM, compound concentration 10 uM, replicate 2
smiles,measurement,setting,value
Br.CS(=O)(=O)Nc1c(O)ccc2c1CCCC2C1=NCCN1 (centres undefined),Population Apoptotic (%),[1],63%
same,Population Fragmented Nuclei (%),[1],20%
same,Population Healthy Nuclei (%),[1],75%
same,Population Hoechst High Intensity Objects (%),[1],2%
same,Population Membrane Permeable-Phenotype (%),[1],3%
same,Population Mitochondria Different-Phenotype (%),[1],2%
same,Population Mitotic Cells (%),[1],36%
same,Population Normal (%),[1],97%
same,Population Pyknosed Nuclei (%),[1],3%
same,Population Tubulin-Different-Phenotype (%),[1],2%
same,Total Cell Count,[1],288
same,Population Apoptotic (%),[2],80%
same,Population Fragmented Nuclei (%),[2],13%
same,Population Healthy Nuclei (%),[2],82%
same,Population Hoechst High Intensity Objects (%),[2],0%
same,Population Membrane Permeable-Phenotype (%),[2],5%
same,Population Mitochondria Different-Phenotype (%),[2],1%
same,Population Mitotic Cells (%),[2],20%
same,Population Normal (%),[2],100%
same,Population Tubulin-Different-Phenotype (%),[2],1%
same,Total Cell Count,[2],151
same,Population Apoptotic (%),[3],69%
same,Population Fragmented Nuclei (%),[3],36%
same,Population Healthy Nuclei (%),[3],57%
same,Population Hoechst High Intensity Objects (%),[3],1%
same,Population Membrane Permeable-Phenotype (%),[3],8%
same,Population Mitochondria Different-Phenotype (%),[3],0%
same,Population Mitotic Cells (%),[3],30%
same,Population Normal (%),[3],98%
same,Population Pyknosed Nuclei (%),[3],6%
same,Population Tubulin-Different-Phenotype (%),[3],1%
same,Total Cell Count,[3],215
same,Population Apoptotic (%),[4],100%
same,Population Fragmented Nuclei (%),[4],22%
same,Population Healthy Nuclei (%),[4],75%
same,Population Hoechst High Intensity Objects (%),[4],0%
same,Population Membrane Permeable-Phenotype (%),[4],6%
same,Population Mitochondria Different-Phenotype (%),[4],6%
same,Population Mitotic Cells (%),[4],0%
same,Population Normal (%),[4],100%
same,Population Pyknosed Nuclei (%),[4],2%
same,Total Cell Count,[4],84
same,Population Apoptotic (%),[5],76%
same,Population Fragmented Nuclei (%),[5],18%
same,Population Healthy Nuclei (%),[5],73%
same,Population Hoechst High Intensity Objects (%),[5],2%
same,Population Membrane Permeable-Phenotype (%),[5],3%
same,Population Mitochondria Different-Phenotype (%),[5],2%
same,Population Mitotic Cells (%),[5],23%
same,Population Normal (%),[5],97%
same,Population Pyknosed Nuclei (%),[5],7%
same,Population Tubulin-Different-Phenotype (%),[5],2%
same,Total Cell Count,[5],341
same,Population Apoptotic (%),[6],92%
same,Population Fragmented Nuclei (%),[6],14%
same,Population Healthy Nuclei (%),[6],78%
same,Population Hoechst High Intensity Objects (%),[6],1%
same,Population Membrane Permeable-Phenotype (%),[6],7%
same,Population Mitotic Cells (%),[6],7%
same,Population Normal (%),[6],98%
same,Population Tubulin-Different-Phenotype (%),[6],4%
same,Total Cell Count,[6],185
same,Population Apoptotic (%),[7],86%
same,Population Fragmented Nuclei (%),[7],31%
same,Population Healthy Nuclei (%),[7],62%
same,Population Hoechst High Intensity Objects (%),[7],2%
same,Population Membrane Permeable-Phenotype (%),[7],5%
same,Population Mitochondria Different-Phenotype (%),[7],1%
same,Population Mitotic Cells (%),[7],13%
same,Population Normal (%),[7],97%
same,Population Pyknosed Nuclei (%),[7],6%
same,Population Tubulin-Different-Phenotype (%),[7],2%
same,Total Cell Count,[7],240
same,Population Apoptotic (%),[8],100%
same,Population Fragmented Nuclei (%),[8],16%
same,Population Healthy Nuclei (%),[8],80%
same,Population Hoechst High Intensity Objects (%),[8],0%
same,Population Membrane Permeable-Phenotype (%),[8],3%
same,Population Mitochondria Different-Phenotype (%),[8],4%
same,Population Mitotic Cells (%),[8],0%
same,Population Normal (%),[8],100%
same,Population Pyknosed Nuclei (%),[8],2%
same,Population Tubulin-Different-Phenotype (%),[8],3%
same,Total Cell Count,[8],103
same,Population Apoptotic (%),[9],74%
same,Population Fragmented Nuclei (%),[9],14%
same,Population Healthy Nuclei (%),[9],78%
same,Population Hoechst High Intensity Objects (%),[9],1%
same,Population Membrane Permeable-Phenotype (%),[9],2%
same,Population Mitochondria Different-Phenotype (%),[9],2%
same,Population Mitotic Cells (%),[9],25%
same,Population Normal (%),[9],98%
same,Population Pyknosed Nuclei (%),[9],6%
same,Population Tubulin-Different-Phenotype (%),[9],2%
same,Total Cell Count,[9],484
same,Population Apoptotic (%),[10],81%
same,Population Fragmented Nuclei (%),[10],13%
same,Population Healthy Nuclei (%),[10],76%
same,Population Membrane Permeable-Phenotype (%),[10],5%
same,Population Mitotic Cells (%),[10],18%
same,Population Pyknosed Nuclei (%),[10],10%
same,Population Tubulin-Different-Phenotype (%),[10],1%
same,Total Cell Count,[10],253
same,Population Apoptotic (%),[11],90%
same,Population Fragmented Nuclei (%),[11],23%
same,Population Healthy Nuclei (%),[11],70%
same,Population Hoechst High Intensity Objects (%),[11],1%
same,Population Membrane Permeable-Phenotype (%),[11],5%
same,Population Mitochondria Different-Phenotype (%),[11],1%
same,Population Mitotic Cells (%),[11],10%
same,Population Normal (%),[11],98%
same,Population Pyknosed Nuclei (%),[11],6%
same,Population Tubulin-Different-Phenotype (%),[11],2%
same,Total Cell Count,[11],333
same,Population Apoptotic (%),[12],100%
same,Population Fragmented Nuclei (%),[12],17%
same,Population Healthy Nuclei (%),[12],74%
same,Population Hoechst High Intensity Objects (%),[12],0%
same,Population Membrane Permeable-Phenotype (%),[12],3%
same,Population Mitochondria Different-Phenotype (%),[12],6%
same,Population Mitotic Cells (%),[12],0%
same,Population Normal (%),[12],100%
same,Population Pyknosed Nuclei (%),[12],7%
same,Total Cell Count,[12],152
